Assay results taken from the RNAGym collection of RNA variant scans (doi:10.1126/science.aae0568).
Variants at the floor of the assay were thinned out.

B1: tRNA (parent)
chain: GUUCCGUUGGCGUAAUGGUAACGCGUCUCCCUCCUAAGGAGAAGACUGCGGGUUCGAGUCCCGUACGGAACG

Variants of: B1
Assay: yeast fitness relative to wild type (ratio to wild type); higher = fitter; tRNA-Arg(CCU), competitive growth, 37 C, YPD
Outline: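 Start and end populations of a pooled competition were compared by 100-nucleotide paired-end sequencing of gene amplicons. The Saccharomyces cerevisiae strains carried tRNA-Arg(CCU) gene variants at the native genomic locus, synthesised with a 3% per-site mutation rate at 69 sites, and competed in YPD at 37°C for 24 hours in six parallel replicates. Darwinian fitness relative to wild type was based on the change in genotype frequencies. Genotypes required ≥ 100 starting reads, and estimates < 0.5 were set to 0.5.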

| Variant | yeast fitness |
| --- | --- |
| U3A C4A U8C C30U A45C G52C | ≤ 0.5 |
| C30U U54A A70U | 0.572 |
| C11U U26C | 0.948 |
| U19A U59C C61A U64C | ≤ 0.5 |
| C4A C31G G51C C66A | ≤ 0.5 |
| G6A C24A A43C G52C C66G A69G | ≤ 0.5 |
| U28C C62U | 1.02 |
| A15U A20G G52C A65U G67C | ≤ 0.5 |
| G39A A43U | 0.811 |
| A15C G48A C49U U64G C66U | ≤ 0.5 |
| U2C A69C | 0.872 |
| G12C C33G A36G G44C | ≤ 0.5 |
| U7C G25C U47C | 0.622 |
| U2G A42U U64C | ≤ 0.5 |
| C29U G38C A43U U53G G63C | ≤ 0.5 |
| U13C A36C | 0.643 |
| G18A U19A G63A | ≤ 0.5 |
| U3C A15U C34U A43G C49U | ≤ 0.5 |
| U3A A20G C24U C55G C61U | ≤ 0.5 |
| U2A C4U G10C C29U U32A A43U | ≤ 0.5 |
| A45C U47G A57G | 0.605 |

| Variant | yeast fitness |
| --- | --- |
| C49U U59A | 0.852 |
| G18C A21G A70C | 0.572 |
| A20G G50C C61A A69G | ≤ 0.5 |
| A15C C24G | 0.557 |
| C5A G63C | 0.761 |
| C31G A36C C49U U54G A65U | ≤ 0.5 |
| C24G A36U A40U C46G G48C | 0.557 |
| A37U G50C G67A | ≤ 0.5 |
| C5U G39A G51U G58C | ≤ 0.5 |
| A14C A43G U64A | ≤ 0.5 |
| A21G A45C U59C | 0.732 |
| C46G G50C G56A A57U | ≤ 0.5 |
| A40G A70G | 1.09 |
| C5A A15U A21U C61U A69C | ≤ 0.5 |
| A20U G38A C46A | 0.541 |
| G17C A65U | 0.649 |
| G6C U13C C33U A42C C60U A69G | 0.665 |
| A21U A37U A45C G51A G67A | 0.67 |
| A14U G17A G23A G63A | ≤ 0.5 |
| G17A G51C | 0.543 |
| G10C A14G G39A A65U | ≤ 0.5 |

| Variant | yeast fitness |
| --- | --- |
| G9A C31A C46A A57G | ≤ 0.5 |
| G10C C29G A70C | ≤ 0.5 |
| A36U U59C C62G | ≤ 0.5 |
| G9C A20G G50C | ≤ 0.5 |
| G12A C29A U35A | ≤ 0.5 |
| C22G C31A U47C C49G G63C A69U | ≤ 0.5 |
| C34G A70G | 0.586 |
| G48A A69C | 0.96 |
| C5U A15C C34G A40U A43C C49G G50A C60U | 0.583 |
| C31U A42U A70U | 1.14 |
| C22A C24G G67C G68A | ≤ 0.5 |
| C34U C46G A70U | 0.601 |
| A37G G51C C62G | 0.55 |
| U8A C29U C62U A70U | ≤ 0.5 |
| C4U G6A C31U C34U | ≤ 0.5 |
| G10A A15C G25A | 0.582 |
| A14U C34G C61A | ≤ 0.5 |
| C5U U19A | 0.906 |
| C29A G44C G67A | ≤ 0.5 |
| A45G A57G | 0.943 |
| C5U C34U A42U | 0.529 |

| Variant | yeast fitness |
| --- | --- |
| A15C C30A A42C G56A C60G | ≤ 0.5 |
| U13A C22G C31G C61A G67A | ≤ 0.5 |
| U28G U32A | 0.678 |
| G25A G58C C66U | 0.778 |
| U3C U16G | 0.823 |
| C5G U7G C61U | 0.649 |
| G25A U53A G63A | 0.523 |
| U2G A40U | 0.813 |
| U28G A37C C55U | ≤ 0.5 |
| U19C C24U U32C A37C A45G A57C | 0.638 |
| A15U C31G C33U A37C A65U G67A | ≤ 0.5 |
| U16C G51A A70G | 0.578 |
| C22A A65C | 0.836 |
| C22G C29G G56A | 0.575 |
| U3C C29G C46U C49U U59G A65U G68A | ≤ 0.5 |
| G25C C29G G41A C49U A65G C66U | 0.583 |
| A15G G38C | 0.669 |
| C29G A43U A70U | 0.563 |
| C4G A15C C29G G48A | ≤ 0.5 |
| C11U C49A | 0.724 |
| A21U G41C A43C U54G A69C | 0.551 |
